Screens from PubChem BioAssay.
In the library only some 2.4% were active in any assay of this set; here they are far more common.
SUMO1-SIM PPI: alters human SUMO1 binding to SIM partners. 360,000 compounds, 0.33% hits. P63165. inhibition, % at 20 µM. SUMO1 binding to a labelled peptide, TR-FRET, 1 h; in the data active means inhibition above about 37%
Target sequence (P63165 whole entry, looked up): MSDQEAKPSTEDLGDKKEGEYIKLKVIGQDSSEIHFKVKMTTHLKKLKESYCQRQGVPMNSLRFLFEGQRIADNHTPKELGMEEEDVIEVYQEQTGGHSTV
NadD block: inhibitors of Staphylococcus aureus NadD; 360,000 compounds, 0.78% hits; AID 602399; inhibition, % at 20 µM; purified NadD enzyme, colorimetric absorbance read-out; in the data active means inhibition above about 26%
LMPTP block: LMPTP (human) inhibition; P24666; recombinant LMPTP-A, OMFP fluorogenic substrate, fluorescence intensity; inhibition, % at 20 µM; 360,000 compounds, 0.22% hits;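 active means compounds that cut the enzyme signal by at least half of the control window in the single-dose screen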
Target sequence (P24666 whole entry, looked up): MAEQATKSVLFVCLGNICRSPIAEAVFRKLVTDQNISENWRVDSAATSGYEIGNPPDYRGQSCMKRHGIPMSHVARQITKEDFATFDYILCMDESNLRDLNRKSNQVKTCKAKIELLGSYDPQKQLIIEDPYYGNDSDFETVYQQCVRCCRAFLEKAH
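Buffer or medium: Bis-Tris pH 6.0, DTT, detergent; Assay system: LMPTP-A enzyme; Quantity: 0.625 nM enzyme; Detection: endpoint fluorescence intensity; Times: 50 min dark incubation at room temperature; Controls: substrate-only low control, DMSO enzyme-plus-substrate high control; Doses: single 20 µM dose; Read-out: percent inhibition versus substrate-only and uninhibited controls; Reagent: 400 µM OMFP.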
Scp-1 inhibitor: blocks human Scp-1 phosphatase activity; Q9GZU7; Recombinant Scp1, phosphopeptide, malachite green phosphate absorbance; inhibition, % at 20 µM; 340,000 compounds, 0.88% hits; AID 493091;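 active means inhibition above about 50% at 20 µM, limit read from the data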
Target sequence (Q9GZU7 76-261 limits assumed): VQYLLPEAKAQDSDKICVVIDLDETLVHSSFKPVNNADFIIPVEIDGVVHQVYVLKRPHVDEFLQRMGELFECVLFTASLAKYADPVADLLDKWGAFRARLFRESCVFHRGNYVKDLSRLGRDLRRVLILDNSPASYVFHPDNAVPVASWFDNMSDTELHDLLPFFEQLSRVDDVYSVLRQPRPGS
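System: truncated SCP-1 phosphatase (76-261aa); medium: Tris acetate buffer pH 5.5 with MgCl2 and Tween-20; incubation: 45 min room-temperature reaction, 5 min colour, 30 min stabiliser; compound: single 20 µM dose, 1% DMSO; reagent: Phosphorylated 17-residue peptide substrate; read-out: % inhibition at 20 µM; technique: colorimetric free-phosphate detection, absorbance 630 nm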
STEP inh: inhibitors of human striatal-enriched phosphatase STEP; P54829; recombinant STEP, OMFP fluorogenic substrate, fluorescence; 360,000 compounds, 0.25% hits; inhibition, % at 20 µM;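 active means inhibition at 20 µM, scaled per plate between control wells, above about 37%, limit read from the data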
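System: isolated STEP enzyme; schedule: 20 min enzyme reaction at room temperature, protected from light; medium: Bis-Tris buffer pH 6.0, 2.5 mM DTT, 0.005% Tween 20; signal: fluorescence, 480/540 nm; dosing: single compound dose of 20 µM, 1% DMSO final; also added: OMFP substrate, 25 µM final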
DNMT1 block: inhibitors of human DNMT1; P26358; inhibition (reported as % activation of signal), % at 10 µM; DNMT1 molecular beacon, Hinp1I cleavage, fluorescence; 360,000 compounds, 0.83% hits; in the data active means inhibition above about 50%
DNMT1 interf DR: beacon fluorescence artifact, dose response counter-screen. shares compounds with DNMT1 block. molecular beacon fluorescence, spectral interference counter-screen. IC50, µM. 200 tested, under 10 active. AID 602382; call rule not given here
DNMT1 inh conf: confirmation of human DNMT1 inhibitors. DNMT1 molecular beacon HinP1I cleavage, fluorescence. shares compounds with DNMT1 block. 2,300 compounds, 8% hits. inhibition, % at 10 µM;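 active means average inhibition of at least 30% in the single-concentration confirmation test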
Beacon interf: counter-screen for DNMT1 inhibitors: spectral interference | shares compounds with DNMT1 block | DNMT1 molecular beacon spectral interference counterscreen, fluorescence 485/520 | activation (fluorescence interference), % at 10 µM | 2,300 compounds, 1% hits;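 active means activation of at least 30% at 10 µM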;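 further: DNMT1 catalytic domain with a HinP1I cleavage step and a FAM/dabcyl DNA beacon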
Numbers stand for hits; 0 = inactive; - = no result given.

SMILES	SUMO1-SIM PPI	NadD block	LMPTP block	Scp-1 inhibitor	STEP inh	DNMT1 block	DNMT1 inh conf	Beacon interf	others
O=C1NC(=S)N(C2CC2)C(=O)/C1=C/c1ccc2c(c1)CCN2CCCCl	0	0	0	0	0	87	0	0
O=C1CC(N2CCC(n3c(=O)[nH]c4ccccc43)CC2)C(=O)N1c1ccc(F)cc1 (configuration not stated)	0	0	0	0	0	61	0	0
COc1cccc(CNCCc2cccc(F)c2)c1OC	0	0	0	0	0	0	-	-
Nc1c(C(=O)OCC2CCCO2)c2nc3ccccc3nc2n1Cc1cccs1 (configuration not stated)	0	0	0	0	0	73	0	0
CN(C)c1ccc(/C=C2\C(=O)NC(=O)N(Cc3ccc(F)cc3)C2=O)cc1	0	0	0	0	0	0	-	-
COC(=O)c1c(N)n(Cc2ccc(OC)cc2)c2nc3ccccc3nc12	0	0	0	0	0	70	0	0
O=C1NC(=O)N(c2ccccc2)C(=O)/C1=C/C=C/c1ccco1	0	0	0	0	0	65	0	0
CN1CCc2nc(SCc3cccc(Br)c3)c(C#N)cc2C1	0	0	0	0	0	70	0	0
C[C@]12CCC(OC(=O)CCC(=O)O)CC1=CCC1C2CC[C@]2(C)C(=O)CCC12 (some centres not stated)	0	0	0	0	0	91	0	0
Cc1cc(/C=C2\C(=O)NC(=O)N(c3ccc(Cl)cc3)C2=O)c(C)n1-c1sc2c(c1C#N)CCCC2	49	47	0	0	0	79	32	0	DNMT1 interf DR=0
C[C@]12CCC3C(CC[C@H]4C[C@@H](O)CC[C@]34C)C1C[C@@H](Br)[C@H]2O (some centres not stated)	0	0	0	-	0	0	-	-
C[C@]12CC[C@H](N)CC1=CCC1C2CC[C@@]2(C)C1CC[C@@H]2O (some centres not stated)	0	0	0	0	0	0	-	-
C[C@]12CC[C@H](OC(=O)CCC(=O)O)CC1=CCC1C2CC[C@@]2(C)C1CC[C@@H]2OC(=O)CCC(=O)O (some centres not stated)	0	0	0	0	0	0	-	-
CC(C)OCCCNC(=O)c1c(N)n(Cc2cccs2)c2nc3ccccc3nc12	0	0	0	0	0	0	-	-
Clc1ccc(-c2nc3ccc(Cl)cn3c2CN2CCOCC2)cc1	0	0	0	0	0	73	0	0
C[C@]12CC[C@@H](O)CC1=CCC1C2CC[C@@]2(C)C1CC[C@@H]2N (some centres not stated)	0	0	0	0	0	81	0	0
COCCOC(=O)c1c(N)n(Cc2ccco2)c2nc3ccccc3nc12	49	0	0	0	0	66	0	0
CCc1ccc(N2C(=O)NC(=O)/C(=C\c3cc(C)n(-c4cc(C(=O)O)cc(C(=O)O)c4)c3C)C2=O)cc1	0	0	0	0	0	73	0	0
CC(C)OC(=O)c1c(N)n(Cc2ccco2)c2nc3ccccc3nc12	0	0	0	0	0	0	-	-
Cc1cc(/C=C2\C(=O)NC(=O)N(Cc3ccco3)C2=O)c(C)n1-c1ccc(C(=O)O)cc1	0	0	0	61	0	86	0	0
CCOC(=O)c1c(-n2c(C)cc(/C=C3\C(=O)NC(=O)N(C)C3=O)c2C)sc2c1CCCC2	0	0	0	0	0	0	-	-
COc1ccc(OC(=O)N(C)C[C@H]2OCc3cnnn3CCCC(=O)N([C@H](C)CO)C[C@H]2C)cc1	0	0	0	-	0	0	-	-
O=C1NC(=O)N(Cc2ccc(F)cc2)C(=O)/C1=C\c1ccoc1	0	0	0	64	0	88	0	0
CC/C(=N\N1CCCCCC1)c1c(O)n(-c2ccc(C)cc2)c(=O)[nH]c1=O	0	0	0	0	0	0	-	-
CC(N)Cc1c[nH]c2ccc(O)cc12 (configuration not stated)	0	0	0	0	0	76	0	0
SMILES	SUMO1-SIM PPI	NadD block	LMPTP block	Scp-1 inhibitor	STEP inh	DNMT1 block	DNMT1 inh conf	Beacon interf	others
CCN(C(=O)COC(=O)Cc1ccccc1)c1c(N)n(Cc2ccccc2)c(=O)[nH]c1=O	0	0	0	0	0	86	0	0
CCN1C(=O)/C(=C/c2ccc3c(c2)CCN3CCCCl)C(=O)NC1=S	0	31	0	0	0	102	0	0
Cc1ccccc1OP(=O)(Oc1ccccc1C)N1CCOCC1	0	0	0	-	0	0	-	-
COC(=O)C1=C(c2ccc(S(C)(=O)=O)cc2)C[C@@H]2CC[C@H]1N2C(=O)N1CCOCC1	0	0	0	0	0	67	0	0
COc1ccc(CCC(=O)N2CCC3(CC2)OCCO3)cc1	0	0	0	0	0	0	-	-
COc1ccc(N2C(=O)/C(=C/c3ccc(C)o3)C(=O)NC2=S)cc1	0	0	0	0	0	87	0	0
COc1ccc(Cn2c(N)c(C(=O)NCc3ccco3)c3nc4ccccc4nc32)cc1OC	36	0	0	0	0	87	0	0
CC(N)Cc1c[nH]c2ccc(OCc3cccs3)cc12 (configuration not stated)	0	0	0	0	0	0	-	-
CN1CCN(c2ccc(/C=C3\C(=O)NC(=S)N(c4cccc(Br)c4)C3=O)o2)CC1	0	0	0	0	0	0	-	-
C=CCn1c(=O)c(C=Nc2cccnc2Cl)c(O)n(CCCC)c1=O	0	0	0	0	0	0	-	-
CC(C)(C)N1C(=O)NC(=O)/C(=C\c2ccc3c(c2)CCN3CCCCl)C1=O	0	0	0	0	0	0	-	-
CC(C)(C)C(=O)N1Cc2cc(N3CCCCC3)ccc2-n2nncc2C1	0	0	0	-	0	0	-	-
CC(C)OP(=O)(OC(C)C)C(NCc1ccccc1)c1ccccc1 (configuration not stated)	0	0	0	0	0	0	-	-
C=CCN1C(=O)/C(=C/c2ccc3c(c2)CCCN3CCC)C(=O)NC1=S	0	0	0	0	0	0	-	-
Cc1cc(/C=C2\C(=O)NC(=O)N(Cc3ccco3)C2=O)c(C)n1-c1ccc(O)cc1	0	0	0	0	0	73	0	0
Cc1ccc(/C=C2\C(=O)NC(=S)N(c3cccc(F)c3)C2=O)o1	0	0	0	0	0	72	0	0
O=C(CCc1nc(-c2ccccc2F)no1)N1CCC2(CC1)OCCO2	0	0	0	0	0	58	0	0
